In ChEMBL document CHEMBL1153793, “New pyridone, thioxopyridine, pyrazolopyridine and pyridine derivatives that modulate inflammatory mediators in stimulated RAW 264.7 murine macrophage” (Eur J Med Chem, 2009):
The source made the active and inactive calls. The rule behind the calls is not given here.

Key:
[1] = test system: RAW264.7; experiment: Cytotoxicity against mouse RAW264.7 cells assessed as cell viability after 24 hrs by MTT assay; format: cell-based; settings: RAW264.7, 24 h, in the assay text read “MTT assay” for “ultra gel clot assay”
Summary of the method: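 RAW 264.7 macrophages (5×10^4 cells/well) exposed 24 h at 37 °C to a range of compound concentrations, then read by MTT reduction to formazan, solubilised in acidic isopropanol. Viability expressed as mean % of untreated cells (n = 4); 1000 U/ml M-CSF as positive control. IC50 derived.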

[2] = test system: RAW264.7; experiment: Effect on mouse RAW264.7 cell function assessed as FITC-LPS binding to macrophage after 15 mins by fluorimetry; format: functional, cell-based
Summary of the method: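 5×10^5 RAW 264.7 cells pre-incubated 15 min at 37 °C with compound in RPMI-1640 plus 10% FBS as the CD14/LBP source. FITC-LPS (200 ng/ml) then added for 1 h. After PBS wash, fluorescence read at ex 485/em 530 nm and median fluorescence intensity reported.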

[3] = test system: RAW264.7; experiment: Effect on inflammatory mediators in LPS-stimulated mouse RAW264.7 cells assessed as nitrite accumulation at 20% IC50 after 24 hrs by Griess assay; format: functional
[4] = test system: RAW264.7; experiment: Effect on inflammatory mediators in mouse RAW264.7 cells assessed as nitrite accumulation at 20% IC50 after 24 hrs by Griess assay; format: functional
[5] = test system: RAW264.7; experiment: Effect on inflammatory mediators in LPS-stimulated mouse RAW264.7 cells assessed as TNF-alpha accumulation at 20% IC50 after 24 hrs by ELISA; format: functional
[6] = test system: RAW264.7; experiment: Effect on inflammatory mediators in mouse RAW264.7 cells assessed as TNF-alpha accumulation at 20% IC50 after 24 hrs by ELISA; format: functional
[7] = test system: RAW264.7; experiment: Effect on inflammatory mediators in LPS-stimulated mouse RAW264.7 cells assessed as PGE2 accumulation at 20% IC50 after 24 hrs by ELISA; format: functional
[8] = test system: RAW264.7; experiment: Effect on inflammatory mediators in mouse RAW264.7 cells assessed as PGE2 accumulation at 20% IC50 after 24 hrs by ELISA; format: functional
[9] = test system: RAW264.7; experiment: Effect on inflammatory mediators in LPS-stimulated mouse RAW264.7 cells assessed as COX-2 accumulation at 20 uM after 24 hrs by dot immunoblotting; format: functional
Summary of the method: (§1)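 Cells treated 24 h with 20 µM compound, with or without LPS (1 µg/ml). 20 µg soluble lysate protein dot-blotted onto nitrocellulose and probed with rabbit anti-mouse COX-2 or 5-LO, HRP anti-rabbit secondary and OPD colour. Intensity normalised to β-actin dots; four repeats.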

[10] = test system: RAW264.7; experiment: Effect on inflammatory mediators in mouse RAW264.7 cells assessed as COX-2 accumulation at 20 uM after 24 hrs by dot immunoblotting; format: functional; summary of the method: as §1
[11] = test system: RAW264.7; experiment: Effect on inflammatory mediators in LPS-stimulated mouse RAW264.7 cells assessed as COX-2 accumulation at 20% IC50 after 24 hrs by dot immunoblotting; format: functional
Summary of the method: (§2)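 20 µg lysate protein dot-blotted, probed with anti-mouse COX-2 or 5-LO, detected by HRP/OPD and normalised to β-actin.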

[12] = test system: RAW264.7; experiment: Effect on inflammatory mediators in mouse RAW264.7 cells assessed as COX-2 accumulation at 20% IC50 after 24 hrs by dot immunoblotting; format: functional; summary of the method: as §2
[13] = test system: RAW264.7; experiment: Effect on inflammatory mediators in LPS-stimulated mouse RAW264.7 cells assessed as 5-LO accumulation at 20 uM after 24 hrs by dot immunoblotting; format: functional; summary of the method: as §1
[14] = test system: RAW264.7; experiment: Effect on inflammatory mediators in mouse RAW264.7 cells assessed as 5-LO accumulation at 20 uM after 24 hrs by dot immunoblotting; format: functional; summary of the method: as §1
[15] = test system: RAW264.7; experiment: Effect on inflammatory mediators in LPS-stimulated mouse RAW264.7 cells assessed as 5-LO accumulation at 20% IC50 after 24 hrs by dot immunoblotting; format: functional; summary of the method: as §2
[16] = test system: RAW264.7; experiment: Effect on inflammatory mediators in mouse RAW264.7 cells assessed as 5-LO accumulation at 20% IC50 after 24 hrs by dot immunoblotting; format: functional; summary of the method: as §2
[17] = Hydroxyl radical scavenging activity assessed as trolox equivalents at 1 uM by ORAC assay; format: functional
Summary of the method: (§3)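 β-Phycoerythrin fluorescence decay followed kinetically for 2 h at 37 °C with 1 µM compound, against peroxyl and hydroxyl radicals. One ORAC unit = net protection given by 1.0 µM Trolox.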

[18] = Peroxyl radical scavenging activity assessed as trolox equivalents at 1 uM by ORAC assay; summary of the method: as §3
[19] = Antioxidant activity assessed as superoxide radical scavenging activity; format: functional
Summary of the method: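 Non-cellular assay; superoxide generated by oxidation of 50 µM hypoxanthine with 12 mU xanthine oxidase. Scavenging followed as the rate of nitroblue tetrazolium reduction to formazan. SC50 taken from dose-dependent curves of serial dilutions; superoxide dismutase as standard inhibitor.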

[20] = test system: RAW264.7; experiment: Induction of phagocytosis in mouse RAW264.7 cells assessed as phagocytic activity against FITC-zymosan after 1 hr by fluorimetry; format: functional, cell-based
Summary of the method: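 Cells at 1×10^5/well in phenol red-free RPMI-1640 rested 24 h, then given compound for 1 h. FITC-zymosan added for a further 1 h; cells washed three times and lysed with Triton X-100. Fluorescence read at 485/530 nm and expressed relative to untreated cells (100%).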

Structure (SMILES) | IC50 [1] [µM] | Activity [2] | Activity [3] [nmol] | Activity [4] [nmol] | Activity [5] [pg] | Activity [6] [pg] | Activity [7] [pg] | Activity [8] [pg] | Activity [9] [%] | Activity [10] [%] | Activity [11] [%] | Activity [12] [%] | Activity [13] [%] | Activity [14] [%] | Activity [15] [%] | Activity [16] [%] | Activity [17] | Activity [18] | SC50 [19] [µg/mL] | Activity [20]
CC(C)c1ccc(-c2cc(-c3ccc4c(c3)CCCC4)nc(Cl)c2C#N)cc1 | 8.4 | inactive | 611.68 | 439.13 | 5110.4 | 350.05 | 2870.25 | 45.39 | 80.1 | 28.7 | 80.1 | 28.7 | 94.6 | 29.5 | 94.6 | 29.5 | 1.1 | 0.92 | > 100 | 
COc1ccc(-c2cc(-c3ccc4c(c3)CCCC4)nc(NCc3ccccc3)c2C#N)cc1OC | 4.9 | inactive | 915.9 | 720.91 | 5520.55 | 2460.46 | 3010.66 | 31.29 |  |  | 99.2 | 46.3 |  |  | 94.7 | 30.2 | 3.54 | 2.95 | 38.4 | inactive
COc1ccc(-c2cc(-c3ccc4c(c3)CCCC4)[nH]c(=S)c2C#N)cc1OC | 29.4 |  | 380.12 | 8.58 | 4652.4 | 79.18 | 3309.3 | 28.66 |  |  | 72.8 | 12.3 |  |  | 85.4 | 18.3 | 0.85 | 0.9 | 65.4 | 
CCOC(=O)COc1nc(-c2ccc3c(c2)CCCC3)cc(-c2ccc(OC)c(OC)c2)c1C#N | 26.2 |  | 388.4 | 2.65 | 3945.11 | 66.57 | 2954.2 | 22.4 |  |  | 68.7 | 27.5 |  |  | 79.6 | 21.9 | 2.47 | 2.01 | 55.7 | 
CC(C)c1ccc(-c2cc(-c3ccc4c(c3)CCCC4)nc(OCC(=O)NCc3ccccc3)c2C#N)cc1 | 9.9 |  | 32.75 | 10.19 | 615.33 | 69.65 | 3260.2 | 48.15 |  |  | 20.1 | 20.6 |  |  | 61.7 | 21.7 | 3.44 | 2.22 | 24.6 | Active
CCOC(=O)COc1nc(-c2ccc3c(c2)CCCC3)cc(-c2ccc(C(C)C)cc2)c1C#N | > 50 | Active | 110.54 | 3.19 | 2810.66 | 72.45 | 2870.5 | 50.5 |  |  | 31.3 | 18.7 |  |  | 38.7 | 11.9 | 1.05 | 2.36 | 81.4 | Active
